Data as given in ChEMBL document CHEMBL3751835, “Discovery of the imidazole-derived GPR40 agonist AM-3189” (Bioorg Med Chem Lett, 2016).
The source made the active and inactive calls. The rule behind the calls is not given here.

Key:
[1] = target: T1, Free fatty acid receptor 1 (Homo sapiens, UniProt O14842); assay: Partial agonist activity at human GPR40 expressed in CHO cells measured over 20 secs interval by luminometric analysis in presence of 0.01% human serum albumin; format: cell-based
Summary of the method: (§1)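 Aequorin chemiluminescence read-out of calcium flux in a CHO line stably transfected with human GPR40, giving EC50. Run in buffer containing 0.01% human serum albumin, or in 100% human serum to test activity with plasma proteins present.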

[2] = target: T1, Free fatty acid receptor 1; assay: Partial agonist activity at human GPR40 expressed in CHO cells measured over 20 secs interval by luminometric analysis in presence of 100% human serum; format: cell-based; summary of the method: as §1
Pancreatic islet = assay: Induction of insulin release in human pancreatic islets; format: functional
[3] = target: T1, Free fatty acid receptor 1; assay: Partial agonist activity at human GPR40 expressed in CHO cells measured over 20 secs interval by luminometric analysis; format: cell-based
Mus musculus = assay: Reduction of blood glucose AUC in human islet transplanted nude chimeric mouse at 100 ug/kg administered 1 hr prior to glucose challenge by OGTT; format: functional, organism-based
Summary of the method: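 Nude mice had their endogenous pancreatic β-cells ablated with streptozotocin and were rescued to euglycemia by human islets transplanted under the kidney capsule. Compound was dosed before a glucose challenge, and the glucose AUC was determined.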

[4] = target: T1, Free fatty acid receptor 1; assay: Potency index , ratio of EC50 for AMG837 to EC50 for test compound for partial agonist activity at human GPR40 expressed in CHO cells measured over 20 secs interval by luminometric analysis in presence of 0.01% human serum albumin; format: cell-based

T1 sequence (O14842 whole entry): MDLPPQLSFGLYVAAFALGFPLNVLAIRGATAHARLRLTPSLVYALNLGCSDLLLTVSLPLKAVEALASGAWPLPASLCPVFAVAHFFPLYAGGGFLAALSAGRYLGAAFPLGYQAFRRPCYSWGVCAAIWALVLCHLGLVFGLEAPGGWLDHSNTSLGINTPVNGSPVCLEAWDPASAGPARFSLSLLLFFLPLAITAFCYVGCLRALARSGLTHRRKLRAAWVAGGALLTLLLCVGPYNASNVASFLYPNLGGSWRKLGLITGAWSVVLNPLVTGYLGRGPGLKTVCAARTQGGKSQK

Compound	EC50 [1]	EC50 [2]	also measured
Cc1cc(F)ccc1-c1cccc(COc2ccc([C@H](CC(=O)O)c3nccn3C)cc2)c1	59 nM	21000 nM	
CC#C[C@@H](CC(=O)O)c1ccc(OCc2cccc(-c3ccc(C(F)(F)F)cc3)c2)cc1			Activity (Pancreatic islet): Active
Cn1ccnc1[C@@H](CC(=O)O)c1ccc(OCc2cccc(-c3ccccc3OC(F)(F)F)c2)cc1	112 nM	61000 nM	
Cn1ccnc1[C@@H](CC(=O)O)c1ccc(OCc2cccc(-c3ccccc3C#N)c2)cc1	690 nM		
O=C(O)CC(c1ccc(OCc2cccc(-c3ccc(C(F)(F)F)cc3)c2)cc1)c1cccnc1 (racemic)			EC50 [3]: 400 nM
Cn1ccnc1[C@@H](CC(=O)O)c1ccc(OCc2cccc(-c3ccc(Cl)cc3Cl)c2)cc1	69 nM	30000 nM	
CC[C@H](C)[C@H](NC(=O)[C@H](Cc1ccccc1)NC(=O)[C@H](CCC(=O)O)NC(=O)[C@H](CCCCN)NC(=O)[C@H](C)NC(=O)[C@H](C)NC(=O)[C@H](CCC(=O)O)NC(=O)CNC(=O)[C@H](CCC(=O)O)NC(=O)[C@H](CC(C)C)NC(=O)[C@H](Cc1ccc(O)cc1)NC(=O)[C@H](CO)NC(=O)[C@H](CO)NC(=O)[C@@H](NC(=O)[C@H](CC(=O)O)NC(=O)[C@H](CO)NC(=O)[C@@H](NC(=O)[C@H](Cc1ccccc1)NC(=O)[C@@H](NC(=O)CNC(=O)[C@H](CCC(=O)O)NC(=O)[C@H](C)NC(=O)[C@@H](N)Cc1cnc[nH]1)[C@@H](C)O)[C@@H](C)O)C(C)C)C(=O)N[C@@H](C)C(=O)N[C@@H](Cc1c[nH]c2ccccc12)C(=O)N[C@@H](CC(C)C)C(=O)N[C@H](C(=O)N[C@@H](CCCCN)C(=O)NCC(=O)N[C@@H](CCCNC(=N)N)C(=O)NCC(=O)O)C(C)C			Activity (Mus musculus): Active
O=C(O)CC(c1ccccc1)c1ccc(OCc2cccc(-c3ccc(C(F)(F)F)cc3)c2)cc1 (racemic)			EC50 [3]: 330 nM
Cc1cc(Cl)ccc1-c1cc(COc2ccc([C@H](CC(=O)O)c3nccn3C)cc2)ccc1C	97 nM	9800 nM	
O=C(O)CC(c1ccncc1)c1ccc(OCc2cccc(-c3ccc(C(F)(F)F)cc3)c2)cc1 (racemic)			EC50 [3]: 190 nM
Cc1cccc(C)c1-c1cccc(COc2ccc([C@H](CC(=O)O)c3nccn3C)cc2)c1	58 nM	29000 nM	
Cn1ccnc1[C@@H](CC(=O)O)c1ccc(OCc2cccc(-c3ccccc3S(C)(=O)=O)c2)cc1	23000 nM		
O=C(O)CC(c1ccc(OCc2cccc(-c3ccc(C(F)(F)F)cc3)c2)cc1)c1cccs1 (racemic)			EC50 [3]: 190 nM
Cc1ccc(F)cc1-c1cccc(COc2ccc([C@H](CC(=O)O)c3nccn3C)cc2)c1	36 nM	42000 nM	
O=C(O)CC(c1ccc(OCc2cccc(-c3ccc(C(F)(F)F)cc3)c2)cc1)c1ccccn1 (racemic)			EC50 [3]: 330 nM
O=C(O)CC(c1ccc(OCc2cccc(-c3ccc(C(F)(F)F)cc3)c2)cc1)c1nccs1 (racemic)			EC50 [3]: 120 nM
Cc1cc(Cl)ccc1-c1cccc(COc2ccc([C@H](CC(=O)O)c3nccn3C)cc2)c1C	240 nM	23000 nM	
Cn1ccnc1C(CC(=O)O)c1ccc(OCc2cccc(-c3ccc(C(F)(F)F)cc3)c2)cc1 (racemic)			EC50 [3]: 130 nM

Further lines, with some results ahead:

EC50 [1]	EC50 [2]	Compound	also measured
410 nM		COc1ccccc1-c1cccc(COc2ccc([C@H](CC(=O)O)c3nccn3C)cc2)c1	
48 nM	65000 nM	CCc1ccccc1-c1cccc(COc2ccc([C@H](CC(=O)O)c3nccn3C)cc2)c1	
440 nM		COc1ccc(-c2cccc(COc3ccc([C@H](CC(=O)O)c4nccn4C)cc3)c2)cc1	
750 nM		COc1cccc(-c2cccc(COc3ccc([C@H](CC(=O)O)c4nccn4C)cc3)c2)c1	
43 nM	89000 nM	Cc1ccccc1-c1cccc(COc2ccc([C@H](CC(=O)O)c3nccn3C)cc2)c1	Ratio EC50 [4]: 2
43 nM	56000 nM	Cn1ccnc1[C@@H](CC(=O)O)c1ccc(OCc2cccc(-c3ccccc3Cl)c2)cc1	Ratio EC50 [4]: 2
61 nM	22000 nM	Cc1c(Cl)cccc1-c1cccc(COc2ccc([C@H](CC(=O)O)c3nccn3C)cc2)c1	
